Measured values from ChEMBL document CHEMBL1156597, “Structure-activity relationship of kahalalide F synthetic analogues” (J Med Chem, 2008).

Columns and labels:
HeLa = assay: Cytotoxicity against human HeLa cells after 48 hrs by SRB assay; assay type: functional; conditions: for CC50: read-out: LC50 (the source's name)
How it was run: (§1)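 Cells grown in RPMI 1640 with 10% FBS and penicillin/streptomycin at 37 °C and 5% CO₂, trypsinized, then seeded at 5 × 10³/well. After 18 h drug-free attachment, samples in DMSO/EtOH/PBS (0.5:0.5:99) were added for 48 h continuous exposure. Cells were fixed with cold TCA (1 h, 4 °C) and stained with SRB (10 min). Tris-solubilized stain read at 490 nm. Triplicate wells, mean ± SD; GI₅₀ derived.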

SK-MEL-28 = assay: Cytotoxicity against human SK-MEL-28 cells after 48 hrs by SRB assay; assay type: functional, cell-based; conditions: Homo sapiens, SK-MEL-28, 48 h; for CC50: read-out: LC50 (the source's name); how it was run: as §1
LoVo [1] = assay: Cytotoxicity against human doxorubicin resistant LoVo cells after 48 hrs by SRB assay; assay type: functional; conditions: for CC50: read-out: LC50 (the source's name); how it was run: as §1
[2] = Cytotoxicity against human HeLa-APL cells after 48 hrs by SRB assay; assay type: functional; how it was run: as §1
LNCaP = assay: Cytotoxicity against human LNcaP cells after 48 hrs by SRB assay; assay type: functional; conditions: for CC50: read-out: LC50 (the source's name); how it was run: as §1
[3] = Cytotoxicity against human IGROV cells after 48 hrs by SRB assay; assay type: functional; conditions: for CC50: read-out: LC50 (the source's name); how it was run: as §1
K562 = assay: Cytotoxicity against human K562 cells after 48 hrs by SRB assay; assay type: functional; conditions: K562, 48 h; for CC50: read-out: LC50 (the source's name); how it was run: as §1
LoVo [4] = assay: Cytotoxicity against human LoVo cells after 48 hrs by SRB assay; assay type: functional; conditions: for CC50: read-out: LC50 (the source's name)
PANC-1 = assay: Cytotoxicity against human PANC1 cells after 48 hrs by SRB assay; assay type: functional; conditions: PANC-1, 48 h; for CC50: read-out: LC50 (the source's name); how it was run: as §1
HT-29 = assay: Cytotoxicity against human HT29 cells after 48 hrs by SRB assay; assay type: functional, cell-based; conditions: Homo sapiens, HT-29, 48 h; for CC50: read-out: LC50 (the source's name); how it was run: as §1
DU-145 = assay: Cytotoxicity against human DU145 cells after 48 hrs by SRB assay; assay type: functional, cell-based; conditions: Homo sapiens, DU-145, 48 h; for CC50: read-out: LC50 (the source's name); how it was run: as §1
SK-BR-3 = assay: Cytotoxicity against human SKBR3 cells after 48 hrs by SRB assay; assay type: functional; conditions: SK-BR-3, 48 h; for GI50: read-out: GI50; for CC50: read-out: LC50 (the source's name); how it was run: as §1
[5] = Cytotoxicity against human IGROV-ET cells after 48 hrs by SRB assay; assay type: functional; conditions: for CC50: read-out: LC50 (the source's name); how it was run: as §1
A549 = assay: Cytotoxicity against human A549 cells after 48 hrs by SRB assay; assay type: functional, cell-based; conditions: Homo sapiens, A549, 48 h; how it was run: as §1

SMILES: C/C=C1\NC(=O)[C@H](CCC2CCCCC2)NC(=O)[C@@H](C(C)C)NC(=O)[C@@H]([C@@H](C)CC)NC(=O)[C@H](NC(=O)[C@H](NC(=O)[C@H](CCCN)NC(=O)[C@H]2CCCN2C(=O)[C@H](NC(=O)[C@@H](NC(=O)[C@@H](NC(=O)[C@H](NC(=O)CCCC(C)C)C(C)C)[C@@H](C)O)C(C)C)C(C)C)[C@@H](C)CC)[C@@H](C)OC(=O)[C@H](C(C)C)NC1=O
- GI50 (HeLa): 304 nM
- TGI (HeLa): 313 nM
- CC50 (HeLa): 500 nM
- TGI (SK-MEL-28): 1000 nM
- GI50 (SK-MEL-28; read-out: GI50): 1020 nM
- CC50 (SK-MEL-28): 983 nM
- GI50 (LoVo [1]): 224 nM
- TGI (LoVo [1]): 258 nM
- CC50 (LoVo [1]): 296 nM
- GI50 [2]: 319 nM
- LC50 (concentration giving 50% net cell kill) [2]: 617 nM
- TGI [2]: 499 nM
- GI50 (LNCaP): 384 nM
- TGI (LNCaP): 625 nM
- CC50 (LNCaP): 661 nM
- GI50 [3]: 372 nM
- GI50 ([3]; read-out: GI50): 276 nM
- CC50 [3]: 378 nM
- GI50 (K562): 1420 nM
- TGI (K562): 1410 nM
- CC50 (K562): 1390 nM
- GI50 (LoVo [4]): 266 nM
- TGI (LoVo [4]): 282 nM
- CC50 (LoVo [4]): 298 nM
- GI50 (PANC-1): 1120 nM
- TGI (PANC-1): 1290 nM
- CC50 (PANC-1): 1490 nM
- GI50 (HT-29): 294 nM
- TGI (HT-29): 352 nM
- CC50 (HT-29): 359 nM
- GI50 (DU-145): 472 nM
- GI50 (DU-145; read-out: GI50): 464 nM
- CC50 (DU-145): 553 nM
- TGI (SK-BR-3): 205 nM
- GI50 (SK-BR-3): 165 nM
- CC50 (SK-BR-3): 256 nM
- GI50 [5]: 312 nM
- GI50 ([5]; read-out: GI50): 232 nM
- CC50 [5]: 350 nM
- GI50 (A549): 857 nM
- LC50 (A549): 959 nM
- GI50 (A549; read-out: GI50): 756 nM

SMILES: C/C=C1\NC(=O)[C@H](Cc2ccccc2)NC(=O)[C@@H](C(C)C)NC(=O)[C@@H]([C@H](C)CC)NC(=O)[C@H](NC(=O)[C@H](NC(=O)[C@H](CCCN)NC(=O)[C@H]2CCCN2C(=O)[C@H](NC(=O)[C@@H](NC(=O)[C@@H](NC(=O)[C@H](NC(=O)CCCCCCC)C(C)C)[C@@H](C)O)C(C)C)C(C)C)[C@H](C)CC)[C@H](C)OC(=O)[C@H](C(C)C)NC1=O
- GI50 (HeLa): 946 nM
- TGI (HeLa): 1010 nM
- CC50 (HeLa): 1080 nM
- GI50 (SK-MEL-28): 949 nM
- GI50 (SK-MEL-28; read-out: GI50): 933 nM
- CC50 (SK-MEL-28): 966 nM
- GI50 (LoVo [1]): 299 nM
- TGI (LoVo [1]): 289 nM
- CC50 (LoVo [1]): 278 nM
- GI50 [2]: 527 nM
- LC50 (concentration giving 50% net cell kill) [2]: 1220 nM
- TGI [2]: 808 nM
- GI50 (LNCaP): 779 nM
- TGI (LNCaP): 837 nM
- CC50 (LNCaP): 889 nM
- GI50 [3]: 580 nM
- GI50 ([3]; read-out: GI50): 684 nM
- CC50 [3]: 509 nM
- GI50 (K562): 1000 nM
- TGI (K562): 1230 nM
- CC50 (K562): 1500 nM
- GI50 (LoVo [4]): 321 nM
- TGI (LoVo [4]): 396 nM
- CC50 (LoVo [4]): 443 nM
- GI50 (PANC-1): 2830 nM
- TGI (PANC-1): 4210 nM
- CC50 (PANC-1): 2290 nM
- GI50 (HT-29): 578 nM
- TGI (HT-29): 587 nM
- CC50 (HT-29): 917 nM
- GI50 (DU-145): 666 nM
- GI50 (DU-145; read-out: GI50): 578 nM
- CC50 (DU-145): 758 nM
- TGI (SK-BR-3): 359 nM
- GI50 (SK-BR-3): 343 nM
- CC50 (SK-BR-3): 374 nM
- GI50 [5]: 513 nM
- GI50 ([5]; read-out: GI50): 529 nM
- CC50 [5]: 393 nM
- LC50 (A549): 1200 nM
- TGI (A549): 1130 nM
- GI50 (A549; read-out: GI50): 1050 nM

SMILES: CC[C@@H](C)[C@@H](NC(=O)[C@H](CCCN)NC(=O)[C@H]1CCCN1C(=O)[C@H](NC(=O)[C@@H](NC(=O)[C@@H](NC(=O)[C@H](NC(=O)CCCC(C)C)C(C)C)[C@@H](C)O)C(C)C)C(C)C)C(=O)N[C@H]1C(=O)N[C@H]([C@H](C)CC)C(=O)N[C@H](C(C)C)C(=O)N[C@@H](Cc2ccccc2)C(=O)NCC(=O)N[C@@H](C(C)C)C(=O)O[C@H]1C
- CC50 (HeLa): 526 nM
- TGI (SK-MEL-28): 1700 nM
- GI50 (SK-MEL-28; read-out: GI50): 1390 nM
- CC50 (SK-MEL-28): 1780 nM
- GI50 (LoVo [1]): 830 nM
- TGI (LoVo [1]): 1020 nM
- CC50 (LoVo [1]): 362 nM
- GI50 [2]: 1830 nM
- LC50 (concentration giving 50% net cell kill) [2]: 1450 nM
- TGI [2]: 2860 nM
- GI50 (LNCaP): 2740 nM
- TGI (LNCaP): 2780 nM
- CC50 (LNCaP): 1420 nM
- GI50 [3]: 748 nM
- GI50 ([3]; read-out: GI50): 1640 nM
- CC50 [3]: 361 nM
- GI50 (K562): 2530 nM
- TGI (K562): 3040 nM
- CC50 (K562): 1970 nM
- GI50 (LoVo [4]): 1840 nM
- TGI (LoVo [4]): 1850 nM
- CC50 (LoVo [4]): 1680 nM
- CC50 (PANC-1): 1810 nM
- GI50 (HT-29): 2260 nM
- TGI (HT-29): 2120 nM
- CC50 (HT-29): 775 nM
- TGI (DU-145): 1160 nM
- GI50 (DU-145; read-out: GI50): 1410 nM
- CC50 (DU-145): 953 nM
- TGI (SK-BR-3): 1640 nM
- GI50 (SK-BR-3): 1660 nM
- CC50 (SK-BR-3): 683 nM
- GI50 [5]: 465 nM
- GI50 ([5]; read-out: GI50): 722 nM
- CC50 [5]: 308 nM
- LC50 (A549): 1460 nM
- TGI (A549): 2100 nM
- GI50 (A549; read-out: GI50): 1630 nM
